Test results from ChEMBL document CHEMBL1806442, “Synthesis of novel alkyltriazole tagged pyrido[2,3-d]pyrimidine derivatives and their anticancer activity” (Eur J Med Chem, 2011).
Converted amounts (≈) assume the structure as drawn.

How the values were obtained:
Format in all cases: functional, cell-based
U-937 = assay: Cytotoxicity against human U937 cells after 24 hrs by MTT assay; settings: U-937, 24 h
Procedure, shortened: (§1)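 Cells kept in RPMI-1640 with 10% heat-inactivated FBS, 1 mM NaHCO3, 2 mM L-glutamine and 100 units/ml antibiotic. Seeded at 2 × 10^4 per well in 0.1 ml, left overnight, then given graded compound from DMSO stocks for 24 h. MTT added for a further 3 h at 37 °C, formazan dissolved in DMSO and read at 570 nm. Percent viability inhibition taken against untreated control; IC50 from linear regression.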

THP-1 = assay: Cytotoxicity against human THP1 cells after 24 hrs by MTT assay; settings: THP-1, 24 h; procedure, shortened: as §1
COLO 205 = assay: Cytotoxicity against human COLO205 cells after 24 hrs by MTT assay; settings: COLO 205, 24 h; procedure, shortened: as §1

Structure (SMILES) | IC50 (U-937) [µg/mL] | IC50 (THP-1) [µg/mL] | IC50 (COLO 205) [µg/mL]
Cc1nc2nc(-c3ccccc3)cc(C(F)(F)F)c2c(=O)n1Cc1cn(-c2ccccc2)nn1 | > 200 | > 200 | > 200
CCc1nc2nc(-c3ccccc3)cc(C(F)(F)F)c2c(=O)n1Cc1cn(CCC(F)(F)C(F)(F)C(F)(F)C(F)(F)C(F)(F)C(F)(F)C(F)(F)C(F)(F)F)nn1 | > 200 | > 200 | > 200
COc1cc([C@@H]2c3cc4c(cc3[C@@H](O[C@@H]3O[C@@H]5CO[C@@H](C)O[C@H]5[C@H](O)[C@H]3O)[C@H]3COC(=O)[C@H]23)OCO4)cc(OC)c1O [ETOPOSIDE] | 17.9 (≈ 30.5 µM) | 2.16 (≈ 3.67 µM) | 7.24 (≈ 12.3 µM)
FC(F)(F)c1cc(-c2ccccc2)nc2nc(-c3ccccc3)nc(OCc3cn(CCC(F)(F)C(F)(F)C(F)(F)C(F)(F)C(F)(F)C(F)(F)C(F)(F)C(F)(F)F)nn3)c12 | 44.4 (≈ 49.6 µM) | > 200 | > 200
Cc1nc2nc(-c3ccccc3)cc(C(F)(F)F)c2c(=O)n1Cc1cn(CCC(F)(F)C(F)(F)C(F)(F)C(F)(F)C(F)(F)C(F)(F)C(F)(F)C(F)(F)F)nn1 | 124 (≈ 149 µM) | > 200 | > 200
CCc1nc(OCc2cn(CCC(F)(F)C(F)(F)C(F)(F)C(F)(F)C(F)(F)C(F)(F)F)nn2)c2c(C(F)(F)F)cc(-c3ccccc3)nc2n1 | 9.22 (≈ 12.4 µM) | > 200 | > 200
CCCCCCCCCCn1cc(Cn2c(C)nc3nc(-c4ccccc4)cc(C(F)(F)F)c3c2=O)nn1 | 6.2 (≈ 11.8 µM) | 11.3 (≈ 21.4 µM) | 15 (≈ 28.5 µM)
Cc1nc(OCc2cn(CCC(F)(F)C(F)(F)C(F)(F)C(F)(F)C(F)(F)C(F)(F)C(F)(F)C(F)(F)F)nn2)c2c(C(F)(F)F)cc(-c3ccccc3)nc2n1 | 22.4 (≈ 26.9 µM) | 107 (≈ 129 µM) | > 200
CCCCCCCCCCn1cc(Cn2c(CC)nc3nc(-c4ccccc4)cc(C(F)(F)F)c3c2=O)nn1 | 17.8 (≈ 33 µM) | 82.6 (≈ 153 µM) | > 200
CC(C)c1nc2nc(-c3ccccc3)cc(C(F)(F)F)c2c(=O)n1Cc1cn(CCC(F)(F)C(F)(F)C(F)(F)C(F)(F)C(F)(F)C(F)(F)C(F)(F)C(F)(F)F)nn1 | 8.35 (≈ 9.7 µM) | 142 (≈ 165 µM) | > 200
Cc1nc2nc(-c3ccccc3)cc(C(F)(F)F)c2c(=O)n1Cc1cn(CCC(F)(F)C(F)(F)C(F)(F)C(F)(F)C(F)(F)C(F)(F)F)nn1 | > 200 | > 200 | > 200
CCCCCCc1nc2nc(-c3ccccc3)cc(C(F)(F)F)c2c(=O)n1Cc1cn(CCC(F)(F)C(F)(F)C(F)(F)C(F)(F)C(F)(F)C(F)(F)C(F)(F)C(F)(F)F)nn1 | > 200 | > 200 | > 200
CCCCCCc1nc2nc(-c3ccccc3)cc(C(F)(F)F)c2c(=O)n1Cc1cn(CCC(F)(F)C(F)(F)C(F)(F)C(F)(F)C(F)(F)C(F)(F)F)nn1 | 7.56 (≈ 9.42 µM) | > 200 | 132 (≈ 165 µM)
CCc1nc2nc(-c3ccccc3)cc(C(F)(F)F)c2c(=O)n1Cc1cn(CCC(F)(F)C(F)(F)C(F)(F)C(F)(F)C(F)(F)C(F)(F)F)nn1 | > 200 | > 200 | > 200
O=c1c2c(C(F)(F)F)cc(-c3ccccc3)nc2ncn1Cc1cn(CCC(F)(F)C(F)(F)C(F)(F)C(F)(F)C(F)(F)C(F)(F)C(F)(F)C(F)(F)F)nn1 | > 200 | 79.1 (≈ 96.7 µM) | 163 (≈ 199 µM)
CCCCCCCCCCn1cc(Cn2cnc3nc(-c4ccccc4)cc(C(F)(F)F)c3c2=O)nn1 | 8.16 (≈ 15.9 µM) | 16.9 (≈ 33 µM) | 19.2 (≈ 37.6 µM)
